Assay results as given in ChEMBL document CHEMBL1141588, “Pyrrolo[2,3-a]carbazoles as potential cyclin dependent kinase 1 (CDK1) Inhibitors. Synthesis, biological evaluation, and binding mode through docking simulations” (J Med Chem, 2008).
One block for each compound: values may come before it. Calls of active or inactive are those of the source. No cut-off for these calls is given here.

Experiments:
[1] = biological target: Cyclin-dependent kinase 1/cyclin B1 (Homo sapiens, UniProt P06493); assay: Inhibition of CDK1/cyclin B by MESACUP assay; assay type: protein-complex assay
[2] = biological target: T1, Cyclin-dependent kinase 1/cyclin B1 (Homo sapiens) (UniProt P06493+P14635); assay: Inhibition of CDK1/cyclin B at 30 uM; assay type: protein-complex assay
[3] = biological target: T1, Cyclin-dependent kinase 1/cyclin B1 (Homo sapiens); assay: Inhibition of CDK1/cyclin B at 100 uM; assay type: protein-complex assay
In short: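 CDK1/cyclin B complex activity measured in vitro with the MESACUP cdc2 kinase assay kit. Compounds were tested at 100 µM. Activity was expressed as % CDK1 activity relative to untreated control samples, as mean ± SEM, with statistical comparison against control (P < 0.05, P < 0.001).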

[4] = Inhibition of CDK1/cyclin A at 50 uM
[5] = Inhibition of CDK1/cyclin E at 50 uM
[6] = biological target: Epidermal growth factor receptor (Homo sapiens) (UniProt P00533); assay: Inhibition of EGFR upto 50 uM
[7] = Inhibition of IGFR upto 50 uM
[8] = Inhibition of FGFR upto 50 uM
[9] = biological target: Vascular endothelial growth factor receptor 2 (Homo sapiens) (UniProt P35968); assay: Inhibition of KDR upto 50 uM
[10] = biological target: Vascular endothelial growth factor receptor 3 (Homo sapiens) (UniProt P35916); assay: Inhibition of Flt4 upto 50 uM
[11] = biological target: Angiopoietin-1 receptor (Homo sapiens) (UniProt Q02763); assay: Inhibition of Tie2 upto 50 uM
Angiopoietin-1 receptor (Homo sapiens), sequence (Q02763 whole entry): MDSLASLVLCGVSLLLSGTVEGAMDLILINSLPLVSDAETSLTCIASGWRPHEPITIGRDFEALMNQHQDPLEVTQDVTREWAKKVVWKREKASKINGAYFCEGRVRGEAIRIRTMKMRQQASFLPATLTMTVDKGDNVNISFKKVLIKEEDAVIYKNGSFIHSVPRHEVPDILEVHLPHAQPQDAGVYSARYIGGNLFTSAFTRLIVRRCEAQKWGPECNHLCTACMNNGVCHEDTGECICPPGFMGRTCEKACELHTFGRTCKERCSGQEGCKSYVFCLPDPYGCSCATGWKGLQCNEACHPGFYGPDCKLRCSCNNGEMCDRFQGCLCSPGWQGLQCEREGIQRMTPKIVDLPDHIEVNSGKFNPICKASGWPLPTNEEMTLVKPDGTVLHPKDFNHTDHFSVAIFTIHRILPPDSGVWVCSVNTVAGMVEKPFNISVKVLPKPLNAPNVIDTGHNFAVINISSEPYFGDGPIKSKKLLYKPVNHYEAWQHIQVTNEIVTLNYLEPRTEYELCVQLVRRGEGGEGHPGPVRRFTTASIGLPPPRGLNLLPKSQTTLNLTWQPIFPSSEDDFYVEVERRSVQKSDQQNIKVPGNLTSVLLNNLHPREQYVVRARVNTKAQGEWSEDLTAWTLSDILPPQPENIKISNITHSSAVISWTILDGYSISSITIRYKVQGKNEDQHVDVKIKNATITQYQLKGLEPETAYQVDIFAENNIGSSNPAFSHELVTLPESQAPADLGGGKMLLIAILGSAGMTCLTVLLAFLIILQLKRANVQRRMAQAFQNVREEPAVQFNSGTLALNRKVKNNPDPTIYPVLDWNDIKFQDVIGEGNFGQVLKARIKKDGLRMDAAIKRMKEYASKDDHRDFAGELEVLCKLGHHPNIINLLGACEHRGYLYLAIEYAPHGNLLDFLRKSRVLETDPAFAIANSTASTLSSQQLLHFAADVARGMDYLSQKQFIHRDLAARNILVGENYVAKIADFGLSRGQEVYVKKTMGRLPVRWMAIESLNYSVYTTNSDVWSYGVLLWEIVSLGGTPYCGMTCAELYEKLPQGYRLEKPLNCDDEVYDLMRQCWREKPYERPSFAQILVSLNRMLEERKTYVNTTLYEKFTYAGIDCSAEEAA

Cyclin-dependent kinase 1/cyclin B1, sequence (P06493 whole entry): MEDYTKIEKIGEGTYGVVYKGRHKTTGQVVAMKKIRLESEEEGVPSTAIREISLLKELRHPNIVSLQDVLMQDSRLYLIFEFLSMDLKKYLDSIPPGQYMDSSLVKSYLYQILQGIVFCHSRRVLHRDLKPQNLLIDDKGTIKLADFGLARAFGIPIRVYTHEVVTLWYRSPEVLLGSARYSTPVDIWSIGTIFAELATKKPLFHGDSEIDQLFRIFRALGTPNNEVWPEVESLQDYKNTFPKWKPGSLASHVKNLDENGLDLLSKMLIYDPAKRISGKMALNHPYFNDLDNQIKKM
Cyclin-dependent kinase 1/cyclin B1, sequence (P14635 whole entry, further chain): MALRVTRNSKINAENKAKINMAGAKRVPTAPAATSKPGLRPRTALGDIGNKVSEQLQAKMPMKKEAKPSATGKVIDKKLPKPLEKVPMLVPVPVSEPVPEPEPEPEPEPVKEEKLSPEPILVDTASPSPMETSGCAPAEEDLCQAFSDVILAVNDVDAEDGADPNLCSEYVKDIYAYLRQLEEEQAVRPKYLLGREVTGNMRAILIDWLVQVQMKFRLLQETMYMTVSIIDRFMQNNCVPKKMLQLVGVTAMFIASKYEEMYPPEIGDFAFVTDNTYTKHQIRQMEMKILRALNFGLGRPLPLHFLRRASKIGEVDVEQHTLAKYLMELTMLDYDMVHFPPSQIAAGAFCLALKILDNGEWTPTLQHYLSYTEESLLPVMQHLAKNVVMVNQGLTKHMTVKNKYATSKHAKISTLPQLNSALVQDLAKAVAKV
T1 sequence (P06493 whole entry, looked up): as the sequence (P06493 whole entry) above
T1 sequence (P14635 whole entry, looked up): as the sequence (P14635 whole entry, further chain) above
Epidermal growth factor receptor (Homo sapiens), sequence (P00533 whole entry): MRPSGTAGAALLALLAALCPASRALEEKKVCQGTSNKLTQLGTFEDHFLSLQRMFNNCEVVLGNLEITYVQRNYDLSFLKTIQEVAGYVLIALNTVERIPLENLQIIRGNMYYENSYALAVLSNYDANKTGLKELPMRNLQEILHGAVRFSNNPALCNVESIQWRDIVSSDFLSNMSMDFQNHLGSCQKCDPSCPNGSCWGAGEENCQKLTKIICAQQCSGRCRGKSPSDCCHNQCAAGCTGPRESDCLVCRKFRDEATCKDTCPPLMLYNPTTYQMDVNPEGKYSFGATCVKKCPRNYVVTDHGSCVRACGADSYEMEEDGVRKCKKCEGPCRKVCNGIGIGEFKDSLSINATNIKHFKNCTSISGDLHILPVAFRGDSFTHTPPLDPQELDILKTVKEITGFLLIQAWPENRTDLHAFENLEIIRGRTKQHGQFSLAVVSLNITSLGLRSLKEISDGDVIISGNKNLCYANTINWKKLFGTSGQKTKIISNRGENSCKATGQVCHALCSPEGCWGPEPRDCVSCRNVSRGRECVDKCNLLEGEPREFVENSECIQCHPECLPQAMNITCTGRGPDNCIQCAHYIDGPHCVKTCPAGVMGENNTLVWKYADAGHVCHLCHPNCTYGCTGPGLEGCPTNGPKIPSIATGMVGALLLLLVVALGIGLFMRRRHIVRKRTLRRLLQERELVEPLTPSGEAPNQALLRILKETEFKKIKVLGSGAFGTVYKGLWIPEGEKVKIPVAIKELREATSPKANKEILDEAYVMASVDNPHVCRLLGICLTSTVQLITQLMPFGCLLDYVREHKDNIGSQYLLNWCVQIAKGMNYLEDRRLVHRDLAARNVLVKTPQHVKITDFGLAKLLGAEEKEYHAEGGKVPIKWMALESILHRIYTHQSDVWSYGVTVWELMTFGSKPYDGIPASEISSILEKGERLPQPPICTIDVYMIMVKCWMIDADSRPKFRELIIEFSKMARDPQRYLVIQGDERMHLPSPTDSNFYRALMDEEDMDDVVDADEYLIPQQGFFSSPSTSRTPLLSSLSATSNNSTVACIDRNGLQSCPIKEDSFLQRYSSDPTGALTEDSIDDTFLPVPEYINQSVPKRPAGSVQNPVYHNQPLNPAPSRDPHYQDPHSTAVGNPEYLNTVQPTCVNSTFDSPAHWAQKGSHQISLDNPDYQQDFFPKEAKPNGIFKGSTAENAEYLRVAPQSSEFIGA
Vascular endothelial growth factor receptor 3 (Homo sapiens), sequence (P35916 whole entry): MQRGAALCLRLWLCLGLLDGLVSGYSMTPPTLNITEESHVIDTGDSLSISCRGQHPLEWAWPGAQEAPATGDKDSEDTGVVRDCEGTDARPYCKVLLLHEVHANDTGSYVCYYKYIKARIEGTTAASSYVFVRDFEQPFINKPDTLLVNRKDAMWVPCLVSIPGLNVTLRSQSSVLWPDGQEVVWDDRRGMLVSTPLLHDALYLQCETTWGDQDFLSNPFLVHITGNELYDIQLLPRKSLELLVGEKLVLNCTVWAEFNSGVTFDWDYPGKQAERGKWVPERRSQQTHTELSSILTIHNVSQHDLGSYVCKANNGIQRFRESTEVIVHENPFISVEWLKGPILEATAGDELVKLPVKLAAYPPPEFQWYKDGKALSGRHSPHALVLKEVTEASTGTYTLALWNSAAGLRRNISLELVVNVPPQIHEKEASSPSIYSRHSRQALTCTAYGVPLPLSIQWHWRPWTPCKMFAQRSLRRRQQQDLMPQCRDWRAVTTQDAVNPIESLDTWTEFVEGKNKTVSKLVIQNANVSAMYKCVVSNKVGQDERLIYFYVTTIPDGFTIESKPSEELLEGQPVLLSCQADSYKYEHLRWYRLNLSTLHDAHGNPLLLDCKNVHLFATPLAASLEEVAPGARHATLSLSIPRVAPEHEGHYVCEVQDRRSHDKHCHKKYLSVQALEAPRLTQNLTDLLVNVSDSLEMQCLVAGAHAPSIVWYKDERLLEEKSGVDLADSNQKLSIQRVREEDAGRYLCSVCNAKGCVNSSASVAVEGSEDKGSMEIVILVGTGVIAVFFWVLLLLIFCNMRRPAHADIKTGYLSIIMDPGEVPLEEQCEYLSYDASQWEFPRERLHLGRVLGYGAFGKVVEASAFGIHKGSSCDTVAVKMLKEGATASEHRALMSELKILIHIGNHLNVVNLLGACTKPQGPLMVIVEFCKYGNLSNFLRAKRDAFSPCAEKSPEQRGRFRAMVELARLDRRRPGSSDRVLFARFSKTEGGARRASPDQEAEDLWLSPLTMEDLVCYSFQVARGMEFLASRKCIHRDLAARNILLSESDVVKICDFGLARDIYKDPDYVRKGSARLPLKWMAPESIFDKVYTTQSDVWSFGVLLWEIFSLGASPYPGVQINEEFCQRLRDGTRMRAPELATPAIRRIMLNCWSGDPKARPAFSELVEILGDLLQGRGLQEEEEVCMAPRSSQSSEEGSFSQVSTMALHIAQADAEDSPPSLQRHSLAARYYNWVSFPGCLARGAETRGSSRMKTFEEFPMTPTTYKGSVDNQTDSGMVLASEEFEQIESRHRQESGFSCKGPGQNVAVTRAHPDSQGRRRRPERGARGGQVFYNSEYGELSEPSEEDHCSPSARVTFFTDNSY

IC50 [1]: 15 µM
inhibition [2]: 50%
inhibition [3]: 90%
Activity [4]: inactive
Activity [5]: inactive
Activity [6]: inactive
Activity [7]: inactive
Activity [8]: inactive
Activity [9]: inactive
Activity [10]: inactive
Activity [11]: inactive
SMILES: CCOC(=O)c1cc2ccc3c4cccc(Cl)c4[nH]c3c2[nH]1

IC50 [1]: > 100 µM
SMILES: CCOC(=O)c1cc2ccc3c4ccc(Cl)cc4[nH]c3c2[nH]1

IC50 [1]: > 100 µM
SMILES: CCOC(=O)c1cc2ccc3c([nH]c4cccc(Cl)c43)c2[nH]1

IC50 [1]: > 100 µM
SMILES: CCOC(=O)c1cc2ccc3c4cc(Cl)ccc4[nH]c3c2[nH]1

The next lines start with the compound.

SMILES: CCOC(=O)c1cc2ccc3c4ccccc4[nH]c3c2[nH]1
IC50 [1]: > 100 µM

SMILES: CCOC(=O)c1cc2ccc3c4cc(C)ccc4[nH]c3c2[nH]1
IC50 [1]: > 100 µM

SMILES: CCOC(=O)c1cc2ccc3c4cc(OC)ccc4[nH]c3c2[nH]1
IC50 [1]: > 100 µM
